From ChEMBL document CHEMBL2390926, “Identification of novel FLT3 kinase inhibitors” (Eur J Med Chem, 2013)
pEC50: −log10 of the molar value. Activity calls are given as the source filed them. The calls are words filed in the database; no cut-off is given here.

Experiments:
[1] = target: Tyrosine-protein kinase Yes (Homo sapiens) (UniProt P07947); assay: Inhibition of YES (unknown origin) transfected in mouse Ba/F3 cells at 5 uM after 24 hrs; assay type: cell-based; conditions: BaF3
[2] = target: T1, Non-receptor tyrosine-protein kinase TNK1 (Homo sapiens) (UniProt Q13470); assay: Inhibition of TNK1 (unknown origin) transfected in mouse Ba/F3 cells at 5 uM after 24 hrs; assay type: cell-based; conditions: BaF3
T1 sequence (whole entry): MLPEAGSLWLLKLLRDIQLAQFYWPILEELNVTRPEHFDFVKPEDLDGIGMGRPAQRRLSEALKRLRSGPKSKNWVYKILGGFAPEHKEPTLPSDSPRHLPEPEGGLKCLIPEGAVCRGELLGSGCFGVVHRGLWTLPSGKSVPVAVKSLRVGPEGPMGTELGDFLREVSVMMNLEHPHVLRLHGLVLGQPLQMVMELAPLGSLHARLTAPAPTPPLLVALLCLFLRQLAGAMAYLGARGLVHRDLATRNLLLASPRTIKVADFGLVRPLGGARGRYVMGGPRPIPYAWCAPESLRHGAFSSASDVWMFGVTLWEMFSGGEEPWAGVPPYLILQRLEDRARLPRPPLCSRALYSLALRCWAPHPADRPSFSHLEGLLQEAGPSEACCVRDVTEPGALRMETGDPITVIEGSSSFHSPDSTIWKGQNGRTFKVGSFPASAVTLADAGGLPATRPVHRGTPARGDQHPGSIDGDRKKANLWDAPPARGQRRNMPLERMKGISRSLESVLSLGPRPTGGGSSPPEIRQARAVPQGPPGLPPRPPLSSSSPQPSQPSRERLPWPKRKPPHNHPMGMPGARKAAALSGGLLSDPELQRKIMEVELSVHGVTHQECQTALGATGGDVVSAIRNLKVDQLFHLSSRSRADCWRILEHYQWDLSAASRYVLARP

[3] = target: Tyrosine-protein kinase SYK (Homo sapiens) (UniProt P43405); assay: Inhibition of SYK (unknown origin) transfected in mouse Ba/F3 cells at 5 uM after 24 hrs; assay type: cell-based; conditions: BaF3
[4] = target: NT-3 growth factor receptor (Homo sapiens) (UniProt Q16288); assay: Inhibition of NTRK3 (unknown origin) transfected in mouse Ba/F3 cells at 5 uM after 24 hrs; assay type: cell-based; conditions: BaF3
Sequence of NT-3 growth factor receptor (Homo sapiens) (Q16288 32-839 limits assumed): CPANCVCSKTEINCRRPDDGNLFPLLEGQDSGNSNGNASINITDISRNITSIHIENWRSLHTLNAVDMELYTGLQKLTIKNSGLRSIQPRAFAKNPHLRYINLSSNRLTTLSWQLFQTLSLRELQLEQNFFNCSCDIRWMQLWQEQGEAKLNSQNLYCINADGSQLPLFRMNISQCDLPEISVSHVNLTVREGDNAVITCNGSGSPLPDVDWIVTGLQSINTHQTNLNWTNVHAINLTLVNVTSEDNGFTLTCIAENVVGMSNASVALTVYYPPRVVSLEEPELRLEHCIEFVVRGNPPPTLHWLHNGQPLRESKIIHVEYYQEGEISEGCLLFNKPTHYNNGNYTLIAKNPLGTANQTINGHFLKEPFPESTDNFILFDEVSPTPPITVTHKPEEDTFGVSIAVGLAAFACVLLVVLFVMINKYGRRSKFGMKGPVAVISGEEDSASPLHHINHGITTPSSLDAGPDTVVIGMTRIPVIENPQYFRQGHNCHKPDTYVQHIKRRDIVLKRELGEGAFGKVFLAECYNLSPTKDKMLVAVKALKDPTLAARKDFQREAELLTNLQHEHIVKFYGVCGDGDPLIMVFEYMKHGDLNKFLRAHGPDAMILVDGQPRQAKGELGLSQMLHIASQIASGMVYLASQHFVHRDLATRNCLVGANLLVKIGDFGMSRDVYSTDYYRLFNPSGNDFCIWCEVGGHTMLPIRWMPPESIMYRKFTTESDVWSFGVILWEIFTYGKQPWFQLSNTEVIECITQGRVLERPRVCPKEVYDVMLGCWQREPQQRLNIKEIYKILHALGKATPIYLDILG

[5] = target: Receptor tyrosine-protein kinase erbB-2 (Homo sapiens) (UniProt P04626); assay: Inhibition of ERBB2 (unknown origin) transfected in mouse Ba/F3 cells at 5 uM after 24 hrs; assay type: cell-based; conditions: BaF3
Sequence of Receptor tyrosine-protein kinase erbB-2 (Homo sapiens) (P04626 whole entry): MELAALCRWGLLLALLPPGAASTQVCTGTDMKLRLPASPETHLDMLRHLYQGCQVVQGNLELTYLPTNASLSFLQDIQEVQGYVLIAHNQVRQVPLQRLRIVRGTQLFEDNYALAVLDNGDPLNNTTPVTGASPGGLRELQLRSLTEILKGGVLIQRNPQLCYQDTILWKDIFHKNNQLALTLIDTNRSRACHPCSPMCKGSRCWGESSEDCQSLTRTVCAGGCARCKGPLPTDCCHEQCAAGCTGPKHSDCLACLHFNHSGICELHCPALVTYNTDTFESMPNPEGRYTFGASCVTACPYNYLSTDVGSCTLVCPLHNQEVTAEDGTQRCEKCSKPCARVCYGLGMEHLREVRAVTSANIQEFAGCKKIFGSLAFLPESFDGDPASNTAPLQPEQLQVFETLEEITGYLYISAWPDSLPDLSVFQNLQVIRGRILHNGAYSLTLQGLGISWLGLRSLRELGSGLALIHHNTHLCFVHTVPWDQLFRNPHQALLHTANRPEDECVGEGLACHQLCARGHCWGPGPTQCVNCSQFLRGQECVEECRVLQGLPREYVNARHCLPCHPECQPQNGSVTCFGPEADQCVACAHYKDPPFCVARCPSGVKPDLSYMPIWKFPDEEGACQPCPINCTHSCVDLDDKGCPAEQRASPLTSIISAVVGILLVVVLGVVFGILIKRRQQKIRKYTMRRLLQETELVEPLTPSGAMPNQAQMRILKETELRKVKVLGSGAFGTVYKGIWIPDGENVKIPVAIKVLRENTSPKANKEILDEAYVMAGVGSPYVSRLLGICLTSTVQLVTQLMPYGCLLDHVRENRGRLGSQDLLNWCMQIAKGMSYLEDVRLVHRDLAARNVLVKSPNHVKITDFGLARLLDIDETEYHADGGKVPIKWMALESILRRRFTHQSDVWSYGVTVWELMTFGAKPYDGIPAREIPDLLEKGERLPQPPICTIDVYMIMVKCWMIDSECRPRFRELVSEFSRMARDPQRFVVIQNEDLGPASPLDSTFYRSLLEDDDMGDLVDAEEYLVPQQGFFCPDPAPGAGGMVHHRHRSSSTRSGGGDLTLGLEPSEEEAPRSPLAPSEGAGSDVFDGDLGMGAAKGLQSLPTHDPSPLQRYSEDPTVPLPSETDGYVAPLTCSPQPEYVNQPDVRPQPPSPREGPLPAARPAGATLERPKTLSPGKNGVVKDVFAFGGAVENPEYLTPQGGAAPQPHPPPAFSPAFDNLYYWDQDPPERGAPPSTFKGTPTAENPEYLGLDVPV
Method in brief: (§1)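 Kinase specificity panel: each Ba/F3 line transformed with one of 24 tyrosine kinases depends on that kinase to grow. Cells were given compound at 1 or 5 µM for 24 h, with DMSO as comparator. Percentage growth was read by ATP-lite luminescence and reported as mean ± SEM.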

[6] = target: Ephrin type-A receptor 7 (Homo sapiens) (UniProt Q15375); assay: Inhibition of EPHA7 (unknown origin) transfected in mouse Ba/F3 cells at 5 uM after 24 hrs; assay type: cell-based; conditions: BaF3; method in brief: as §1
Sequence of Ephrin type-A receptor 7 (Homo sapiens) (Q15375 28-998 limits assumed): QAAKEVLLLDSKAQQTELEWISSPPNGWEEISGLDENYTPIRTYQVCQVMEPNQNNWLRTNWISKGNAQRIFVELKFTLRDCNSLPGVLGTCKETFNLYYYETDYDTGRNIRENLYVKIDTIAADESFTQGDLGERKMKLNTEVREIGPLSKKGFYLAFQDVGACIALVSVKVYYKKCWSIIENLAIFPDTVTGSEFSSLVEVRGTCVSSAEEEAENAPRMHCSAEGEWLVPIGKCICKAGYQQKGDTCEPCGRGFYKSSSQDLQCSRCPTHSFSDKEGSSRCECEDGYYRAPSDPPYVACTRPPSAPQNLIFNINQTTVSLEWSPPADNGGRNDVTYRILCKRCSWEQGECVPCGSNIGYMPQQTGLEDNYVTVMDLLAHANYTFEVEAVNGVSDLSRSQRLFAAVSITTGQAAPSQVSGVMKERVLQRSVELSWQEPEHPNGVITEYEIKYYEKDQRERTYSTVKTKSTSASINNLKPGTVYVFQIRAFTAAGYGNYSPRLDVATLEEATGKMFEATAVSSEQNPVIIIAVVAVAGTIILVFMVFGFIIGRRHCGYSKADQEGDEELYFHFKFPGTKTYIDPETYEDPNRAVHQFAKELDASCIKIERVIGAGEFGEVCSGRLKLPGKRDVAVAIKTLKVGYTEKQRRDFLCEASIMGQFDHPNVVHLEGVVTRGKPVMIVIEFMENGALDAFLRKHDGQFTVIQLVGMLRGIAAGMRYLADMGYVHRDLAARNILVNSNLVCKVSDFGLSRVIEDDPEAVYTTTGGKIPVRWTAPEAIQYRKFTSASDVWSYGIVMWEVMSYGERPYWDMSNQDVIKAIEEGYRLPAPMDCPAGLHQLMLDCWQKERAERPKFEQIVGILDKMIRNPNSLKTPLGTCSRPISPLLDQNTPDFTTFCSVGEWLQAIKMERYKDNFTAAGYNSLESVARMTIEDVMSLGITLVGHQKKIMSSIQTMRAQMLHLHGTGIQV

[7] = target: Tyrosine-protein kinase receptor UFO (Homo sapiens) (UniProt P30530); assay: Inhibition of AXL (unknown origin) transfected in mouse Ba/F3 cells at 5 uM after 24 hrs; assay type: cell-based; conditions: BaF3; method in brief: as §1
Sequence of Tyrosine-protein kinase receptor UFO (Homo sapiens) (P30530 whole entry): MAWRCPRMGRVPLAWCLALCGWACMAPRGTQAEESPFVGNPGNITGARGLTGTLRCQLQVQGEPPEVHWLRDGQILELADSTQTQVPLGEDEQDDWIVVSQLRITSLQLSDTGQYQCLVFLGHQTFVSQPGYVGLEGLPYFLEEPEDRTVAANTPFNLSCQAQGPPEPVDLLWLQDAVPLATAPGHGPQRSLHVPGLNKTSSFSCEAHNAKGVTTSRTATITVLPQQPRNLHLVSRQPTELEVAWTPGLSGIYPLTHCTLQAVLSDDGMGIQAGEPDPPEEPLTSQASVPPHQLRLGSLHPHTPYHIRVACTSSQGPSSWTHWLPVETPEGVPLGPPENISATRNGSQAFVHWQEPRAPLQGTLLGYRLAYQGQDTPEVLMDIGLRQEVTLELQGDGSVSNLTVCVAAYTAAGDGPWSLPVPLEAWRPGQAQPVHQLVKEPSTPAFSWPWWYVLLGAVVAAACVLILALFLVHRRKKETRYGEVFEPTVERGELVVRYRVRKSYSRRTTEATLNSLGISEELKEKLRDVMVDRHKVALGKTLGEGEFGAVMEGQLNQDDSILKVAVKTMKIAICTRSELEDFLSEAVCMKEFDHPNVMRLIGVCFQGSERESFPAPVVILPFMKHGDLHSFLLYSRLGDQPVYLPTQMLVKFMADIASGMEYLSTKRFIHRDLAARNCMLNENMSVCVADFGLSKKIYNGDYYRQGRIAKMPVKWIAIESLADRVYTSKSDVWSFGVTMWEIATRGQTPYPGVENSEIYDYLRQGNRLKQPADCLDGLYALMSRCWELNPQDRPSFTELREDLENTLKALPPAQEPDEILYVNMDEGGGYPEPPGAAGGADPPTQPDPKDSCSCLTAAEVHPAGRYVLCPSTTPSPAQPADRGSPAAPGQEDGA

BaF3 = assay: Cytotoxicity against mouse BA/F3 cells transfected with FLT3-ITD-F691l at 1 uM after 24 hrs by plate reader analysis; assay type: functional, cell-based
KG-1 = assay: Cytotoxicity against human KG1 cells after 24 hrs by plate reader analysis; assay type: functional, cell-based; conditions: KG-1, 24 h
Method in brief: (§2)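 Cells in RPMI 1640 with 10% FBS at 37 °C and 5% CO2 were seeded at 100,000 cells/ml. They were treated for 24 h at 8 concentrations (50–6400 nM), each in triplicate, with DMSO as negative control. Viable cells were measured by ATP-lite luminescence, and EC50 was taken from dose–response curves.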

MOLM-13 = assay: Cytotoxicity against human MOLM13 cells after 24 hrs by plate reader analysis; assay type: functional, cell-based; conditions: MOLM-13, 24 h; method in brief: as §2
[8] = target: T2, Ephrin type-A receptor 8 (Homo sapiens) (UniProt P29322); assay: Inhibition of EPHA8 (unknown origin) transfected in mouse Ba/F3 cells up to 1 uM; assay type: cell-based; conditions: BaF3
T2 sequence (whole entry): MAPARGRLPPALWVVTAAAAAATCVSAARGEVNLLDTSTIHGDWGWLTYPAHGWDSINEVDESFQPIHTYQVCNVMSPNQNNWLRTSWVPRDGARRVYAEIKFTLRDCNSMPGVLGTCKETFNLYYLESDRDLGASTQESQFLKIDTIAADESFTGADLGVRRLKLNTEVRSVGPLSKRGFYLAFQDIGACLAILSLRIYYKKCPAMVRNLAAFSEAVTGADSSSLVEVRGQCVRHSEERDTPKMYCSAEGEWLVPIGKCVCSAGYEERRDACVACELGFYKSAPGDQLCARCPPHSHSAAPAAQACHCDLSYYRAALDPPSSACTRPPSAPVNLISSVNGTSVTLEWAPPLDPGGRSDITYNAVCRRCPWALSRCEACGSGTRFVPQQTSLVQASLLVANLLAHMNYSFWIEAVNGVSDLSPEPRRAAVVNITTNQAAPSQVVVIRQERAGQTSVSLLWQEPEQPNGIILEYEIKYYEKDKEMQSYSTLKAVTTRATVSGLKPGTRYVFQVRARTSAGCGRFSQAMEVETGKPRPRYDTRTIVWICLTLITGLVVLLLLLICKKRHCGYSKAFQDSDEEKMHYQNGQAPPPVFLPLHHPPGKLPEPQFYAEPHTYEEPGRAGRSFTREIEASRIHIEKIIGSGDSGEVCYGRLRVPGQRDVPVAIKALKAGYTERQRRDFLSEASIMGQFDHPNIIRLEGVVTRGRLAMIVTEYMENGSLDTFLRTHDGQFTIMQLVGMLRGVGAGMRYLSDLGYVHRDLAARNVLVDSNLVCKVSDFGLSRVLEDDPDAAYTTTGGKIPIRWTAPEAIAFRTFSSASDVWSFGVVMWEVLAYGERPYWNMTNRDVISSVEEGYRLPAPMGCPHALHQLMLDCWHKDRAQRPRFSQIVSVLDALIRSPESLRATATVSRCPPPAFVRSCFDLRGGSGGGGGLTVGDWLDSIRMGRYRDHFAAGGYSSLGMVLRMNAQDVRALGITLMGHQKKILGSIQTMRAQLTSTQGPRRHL

[9] = target: Ephrin type-A receptor 5 (Homo sapiens) (UniProt P54756); assay: Inhibition of EPHA5 (unknown origin) transfected in mouse Ba/F3 cells up to 1 uM; assay type: cell-based; conditions: BaF3
[10] = target: Tyrosine-protein kinase ABL2 (Homo sapiens) (UniProt P42684); assay: Inhibition of ABL2 (unknown origin) transfected in mouse Ba/F3 cells up to 1 uM; assay type: cell-based; conditions: BaF3
[11] = target: Platelet-derived growth factor receptor alpha (Homo sapiens) (UniProt P16234); assay: Inhibition of PDGFRalpha phosphorylation in human EOL-1 cells after 90 mins by Western blot analysis; assay type: cell-based; conditions: EOL1
Method in brief: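 EOL-1 cells (FIP1L1-PDGFRA, RPMI/10% FBS) treated 90 min with increasing compound doses. Lysed in lysis buffer with 1 mM NaVO4 and protease inhibitors, reduced, and run on Bis-Tris 4–12% gels. Western blot for phospho-PDGFRα and phospho-STAT5, with total PDGFRα and STAT5 as loading controls.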

Sequence of Tyrosine-protein kinase Yes (Homo sapiens) (P07947 2-543 limits assumed): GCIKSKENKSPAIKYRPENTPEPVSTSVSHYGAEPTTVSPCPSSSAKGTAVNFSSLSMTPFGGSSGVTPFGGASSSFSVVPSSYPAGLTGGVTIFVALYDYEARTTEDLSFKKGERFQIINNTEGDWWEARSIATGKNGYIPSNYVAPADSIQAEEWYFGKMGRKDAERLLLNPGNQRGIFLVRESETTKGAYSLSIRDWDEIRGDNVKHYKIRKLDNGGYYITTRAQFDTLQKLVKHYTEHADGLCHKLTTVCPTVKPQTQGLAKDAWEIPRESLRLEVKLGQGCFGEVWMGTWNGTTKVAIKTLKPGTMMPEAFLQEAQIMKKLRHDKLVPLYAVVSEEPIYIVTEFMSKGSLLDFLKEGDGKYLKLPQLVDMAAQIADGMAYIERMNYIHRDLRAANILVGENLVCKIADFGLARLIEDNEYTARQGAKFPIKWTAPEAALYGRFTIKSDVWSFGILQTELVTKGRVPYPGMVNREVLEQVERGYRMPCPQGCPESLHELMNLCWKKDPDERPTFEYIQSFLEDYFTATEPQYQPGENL

Row | Structure (SMILES) | inhibition [1] | inhibition [2] | inhibition [3] | inhibition [4] | inhibition [5] | inhibition [6] | inhibition [7] | Activity (BaF3) | pEC50 (KG-1) | pEC50 (MOLM-13) | inhibition [8] | inhibition [9] | inhibition [10] | inhibition [11]
1 | Cc1ccc(-n2cnc3cc(Nc4nnc(C)c5ccccc45)ccc32)cc1 | inactive | inactive | inactive | inactive | inactive | inactive | inactive | Active | – | – | – | – | – | –
2 | COc1ccc(C(=O)Nc2cc(-c3ccccc3)[nH]n2)cc1 | – | – | – | – | – | – | – | Active | 4.82 | 6.53 | – | – | – | –
3 | Fc1ccc(-c2n[nH]cc2-c2ccncc2)cc1Cl | inactive | inactive | inactive | inactive | inactive | inactive | inactive | – | – | – | inactive | inactive | inactive | –
4 | Cc1ccc(-c2cc(NC(=O)c3ccc(F)cc3)[nH]n2)cc1 | – | – | – | – | – | – | – | – | – | – | – | – | – | inactive
